TPT1 inhibitor: C. albicans TPT1 enzyme inhibition. AID 1962. 0.81% of 300,000 active. recombinant caTPT1, FP RNA substrate dephosphorylation. inhibition, % at 5 µM;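 active = inhibition above the mean of all tested compounds plus 3 SD, set per screening campaign, cut at about 24% in these data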;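 also: plate controls were DMSO alone for no effect and ferristatin control at 100 nM for full effect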
Rev-erbA mod: modulates human Rev-erb alpha binding to DNA | Rev-erbα–FITC-DNA binding, fluorescence polarization, 90 min | activity, % at 10 µM | 0.79% of 370,000 active | AID 1259318;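 active = activity above about 14%, limit read from the data; passing the limit was not always enough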;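 also: 0% = DMSO wells with 35 nM protein and 100% = DMSO wells with 750 nM protein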
HNF4A DNA FP: change in binding of human HNF4 alpha to DNA; P41235; HNF4a-FITC DNA binding, fluorescence polarization, 1 h; activity change, % at 10 µM; 0.3% of 360,000 active; AID 1224865; in the data active = activity change above about 30%, passing the limit was not always enough
Target sequence (P41235 whole entry, looked up): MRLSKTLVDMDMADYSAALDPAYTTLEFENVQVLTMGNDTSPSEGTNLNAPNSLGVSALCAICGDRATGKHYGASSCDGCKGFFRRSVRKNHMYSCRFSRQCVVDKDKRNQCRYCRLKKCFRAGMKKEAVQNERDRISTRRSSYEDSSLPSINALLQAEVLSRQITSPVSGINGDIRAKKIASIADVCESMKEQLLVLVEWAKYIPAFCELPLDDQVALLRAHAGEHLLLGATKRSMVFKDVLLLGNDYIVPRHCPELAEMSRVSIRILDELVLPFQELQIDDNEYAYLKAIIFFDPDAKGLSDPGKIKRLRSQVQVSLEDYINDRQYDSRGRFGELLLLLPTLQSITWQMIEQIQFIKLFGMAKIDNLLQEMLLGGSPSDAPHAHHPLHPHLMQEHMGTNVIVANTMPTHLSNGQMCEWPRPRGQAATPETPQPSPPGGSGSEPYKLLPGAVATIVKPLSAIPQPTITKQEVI
CSN inh: inhibitors of human CSN-mediated cullin deneddylation | Q92905 | inhibition, % at 12.5 µM | AID 651999 | Purified CSN, SCF-Nedd8-OG deneddylation, fluorescence polarization | 0.38% of 360,000 active;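 active = pattern-corrected inhibition above about 35%, with an unprinted fluorescence ratio check between 0.5 and 1.5, limit read from the data, passing the limit was not always enough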;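 also: 0% = enzyme with substrate and 100% = substrate without enzyme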
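Assay system: HEK293T-derived human Csn5 enzyme; quantity: 0.24 nM enzyme; medium: Tris/NaCl/DTT buffer, pH 7.5; also added: substrate SCFSkp2-Nedd8OG, 10 nM; doses: 12.5 µM compound; schedule: 90 min reaction at room temperature; signal: FP; read-out: % inhibition of substrate cleavage by Csn5; benchmarks: substrate-only high control, full reaction low control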
TPT1 inh confirm: confirmation of Candida albicans TPT1 inhibitors | inhibition, % at 5 µM | AID 2149 | recombinant caTPT1, fluorescence polarization, RNase T1 coupled | shares compounds with TPT1 inhibitor | 74% of 2,400 active;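 active = inhibition above the primary screen limit, the mean inhibition of all tested compounds plus 3 SD, cut at about 25% in these data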
RNase T1 inh: RNase T1 inhibition in TPT1 counter-screen; shares compounds with TPT1 inhibitor; RNase T1 cleavage, fluorescence polarization, 1536-well; inhibition, % at 5 µM; 83% of 2,400 active; AID 2153;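 active = inhibition above the solvent-only control well mean plus 3 SD, limit set per screening run, cut at about 23% in these data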;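 also: plate controls were DMSO wells with enzyme for no effect and wells without RNase T1 for full effect; inhibitors block cleavage so intact labeled substrate keeps polarization high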
Target sequence (P00651 whole entry, looked up): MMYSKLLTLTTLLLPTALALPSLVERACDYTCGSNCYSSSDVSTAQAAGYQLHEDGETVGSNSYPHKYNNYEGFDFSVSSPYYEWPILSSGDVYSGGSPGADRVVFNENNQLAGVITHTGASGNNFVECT
Numbers without * were called inactive; . = no result shown. Hits are enriched below; roughly 1.7% of the tested compounds scored in any of these assays.

SMILES | TPT1 inhibitor | Rev-erbA mod | HNF4A DNA FP | CSN inh | TPT1 inh confirm | RNase T1 inh
CCCCNC(=O)C[C@H]1C[C@@]2(C(=O)OC)C(=C[C@H](C(C)(C)C)O[C@@H]2C)N(CCc2ccc(OC)c(OC)c2)C1=O | . | -4 | . | . | . | .
CCOC(=O)c1nn(-c2ccc(C)cc2)c(=O)cc1OCC(=O)N1CCN(c2ccccc2)CC1 | -2 | 2 | 0 | 3 | . | .
Cn1cccc1/C=C1\SC(=S)N(NC(=O)c2ccc(F)cc2)C1=O | 97* | 11 | 91* | 54* | 111* | 118*
Cc1c[nH]c2cccc(-c3c(Cl)cccc3Cl)c12 | . | 17 | . | . | . | .
Cc1cccc2cc(/C=N/Nc3ccc(C(=O)O)cc3)c(Cl)nc12 | 25* | 3 | 11 | 4 | 42* | 54*
CC(CNC(=O)[C@@H](Cc1ccccc1)NC(=O)[C@H]1O[C@@H](n2cnc3c(=O)[nH]c(N)nc32)[C@H](O)[C@@H]1O)c1ccccc1 (some centres undefined) | . | 3 | . | . | . | .
CCOC(=O)c1c(/N=C/N(C)C)sc(/C=N/Nc2ccccc2)c1-c1ccccc1Cl | 35* | 6 | 17 | 11 | 40* | 52*
Cc1cccc(C(=O)N2CCNC(=O)C2CC(=O)Nc2cccc(Cl)c2)c1 (centres undefined) | 24* | -6 | 1 | 0 | -2 | 3
CC(C)COc1ccc(-c2csc(N3CCC(C(N)=O)CC3)n2)cc1 | . | 6 | . | . | . | .
CCc1nc(SCC(=O)NCC2CCCO2)c2oc3ccccc3c2n1 (centres undefined) | 0 | 1 | 3 | 3 | . | .
N#C/C(=C\c1ccc(N2CCCCC2)o1)C(=O)Nc1cccc(Br)c1 | 168* | 8 | 133 | 109 | 191* | 172*
NC(=S)N/N=C/c1ccc(-c2ccc([N+](=O)[O-])cc2)o1 | 27* | -4 | 6 | 3 | 36* | 47*
CCOC(=O)c1ccccc1S(=O)(=O)N1CCN(c2nc(-c3cccs3)nc3ccccc23)CC1 | . | -6 | . | . | . | .
O=C(c1ccc(-c2ccc([N+](=O)[O-])cc2)o1)N1CCCCCCC1 | . | 1 | 3 | -1 | . | .
CCC(C)(C(=O)NC1CCCCC1)N(C(=O)Cc1cccs1)c1ccccc1 (centres undefined) | 68* | -1 | 0 | 1 | 3 | 8
O=C(c1ccc(-c2ccc([N+](=O)[O-])cc2)o1)N1CCCC(C(F)(F)F)C1 (centres undefined) | 25* | -2 | 6 | -3 | 13 | 19
CCN1/C(=C/c2cc[n+](CCCS(=O)(=O)[O-])c3ccccc23)Sc2ccccc21 | 48* | 10 | 28 | 14 | 37* | 52*
O=C1CC(=O)N(CCc2ccc(F)cc2)C(=O)N1 | 39* | 4 | 11 | 13 | 31* | 40*
N#C/C(=C\Nc1ccc2cn[nH]c2c1)c1nc(-c2ccccc2)cs1 | . | -4 | 13 | 3 | . | .
O=C1N=C(N2CCOCC2)S/C1=C/c1ccc(-c2ccc(F)cc2)o1 | 11 | 11 | 8 | 6 | . | .
CC1(C)CC(NNCCC#N)=CC(=[N+]2CCCC2)C1 | 49* | -2 | 5 | -6 | 54* | 69*
OCCN1C[C@@H](O)[C@@H](O)C(O)C1CO (some centres undefined) | . | 0 | . | . | . | .
Cc1ccc(C2C(C#N)=C(N)SC(N)=C2C#N)o1 | 66* | . | . | . | 34* | 46*
CCOc1ccc(N2CC(O)=C(c3nc4ccccc4c(=O)[nH]3)C2=N)cc1 | -2 | -13 | 24 | 14 | . | .
COc1ccc(NC(=O)CSc2nnc3ccc(-c4ccccn4)nn23)cc1 | -3 | 3 | -3 | 1 | . | .
SMILES | TPT1 inhibitor | Rev-erbA mod | HNF4A DNA FP | CSN inh | TPT1 inh confirm | RNase T1 inh
N#Cc1ccccc1Cn1cc(/C=N/Nc2ccc([N+](=O)[O-])cn2)c2ccccc21 | 37* | 4 | 25 | 11 | 82* | 89*
COc1ccc(C(=O)N2CCN(c3ncnc4c(-c5ccccc5)nsc34)CC2)cc1 | . | 0 | 0 | 2 | . | .
CN1CCc2c(sc3c2C(=O)NC(c2cccc(OC(=O)c4cccs4)c2)N3)C1 (centres undefined) | 99* | 0 | 34* | 36* | 110* | 110*
COc1ccc(/C=C/C=C2\NC(=S)NC2=O)cc1 | 28* | 8 | 15 | -1 | 19 | 32*
O=C(NC1CCCCN(Cc2cccc(Cl)c2)C1=O)c1ccc(F)c(F)c1 (centres undefined) | . | -4 | . | . | . | .
Nc1c(C(=O)c2ccccc2)sc2nsc(SCCN3CCCC3)c12 | 48* | -2 | 38* | 25 | 47* | 56*
COC(=O)[C@]12C[C@H](CC(=O)N3CCSCC3)C(=O)N(Cc3ccccc3)C1=C[C@H](C(C)C)O[C@@H]2C1CC1 | . | -3 | . | . | . | .
O=C(N/N=C/c1ccc(Br)s1)c1ccco1 | 2 | 6 | -2 | -4 | . | .
Cc1cccc(NC(=O)C2CCN(c3nnc(-n4cccc4)s3)CC2)c1C | . | -2 | . | . | . | .
CCOc1ccc(C2C(C#N)=C(N)SC(N)=C2C#N)cc1OCC | 126* | -3 | 139 | 124 | 132* | 128*
CC1CCCCC1NC(=O)COC(=O)c1c2c(nc3ccccc13)/C(=C/c1ccco1)CC2 (centres undefined) | 33* | -29 | -35 | 25 | 29* | 41*
COc1ccc(OC)c(NC(=O)CCN2CCN(c3ccccc3OC)CC2)c1 | -1 | -6 | -2 | 2 | . | .
COC(=O)C1=C(C)N(C)C(=NCc2ccc3c(c2)OCO3)NC1c1cccc(Cl)c1 (centres undefined) | . | -7 | . | . | . | .
CCOC(=O)/C(C#N)=C\c1ccc(N2CCN(C/C=C/c3ccccc3)CC2)cc1 | 46* | 2 | 6 | 17 | 82* | 92*
O=c1c2ccccc2sc2ccccc12 | . | 8 | 0 | 1 | . | .
COC(=O)c1ccc(S(=O)(=O)N2CCC(NC(=O)Cc3cccc(C)c3)CC2)cc1 | . | 1 | . | . | . | .
C[N@+]12CCCC[C@@H]1CCC(=C(c1cccs1)c1cccs1)C2 | . | 0 | . | . | . | .
CCn1c(O)c(/C=N/N=C/c2ccc(OC)cc2)c2cc(C3=NNC(=O)CC3)ccc21 | 47* | 0 | 95* | 89* | 74* | 86*
CCC1=[N+](CC(=O)c2ccc(C)cc2)CCn2c(C)ccc21 | 12 | -1 | 3 | -10 | . | .
CN1CCCCC(NC(=O)c2ccc(F)c(F)c2)C1=O (centres undefined) | . | -2 | . | . | . | .
Cc1ccc(C(=O)O)cc1-c1ccc(/C=C2\SC(=O)N(CC(=O)Nc3ccccc3)C2=O)o1 | 12 | -2 | 6 | 19 | . | .
CCC[C@H]1[C@@H](NC(=O)C#Cc2ccccc2)CC[C@@]23CCCN2C(=O)CCC[C@@H]13 | . | 0 | . | . | . | .
O=C(CC1C(=O)NCCN1C(=O)Nc1ccccc1)Nc1cccc(Cl)c1 (centres undefined) | 0 | 4 | 2 | 2 | . | .

Screening results: PubChem, several laboratories
